From article PMC6510378 (Clinical and Translational Science, 2019)

Columns and labels:
4-week toxicology = type: in vivo; details: 4-week toxicology data, most sensitive species (rat)
[1] = mice, available in vivo pharmacology data; cited from earlier work
[2] = Safety and tolerability, MAD study; type: in vivo, human; details: for Any TEAE / Drug-related TEAE / Number of TEAEs / Number of drug-related TEAEs / TEAE: Constipation / TEAE: Gastrointestinal disorders / TEAE: General disorders and administration site conditions / TEAE: Headache / TEAE: Medical device site reaction / TEAE: Nervous system disorders / TEAE: Skin and subcutaneous tissue disorders: MAD study
Summary of the method: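 Safety was assessed from treatment-emergent adverse events: nature, frequency, severity, onset/offset and relatedness to study drug, coded by MedDRA system organ class. Also assessed were haematology, serum chemistry, urinalysis, physical examination with vital signs, and ECGs. CNS scales used were Bond and Lader VAS, ARCI-49 and Profile of Mood States. Data were summarized descriptively.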

[3] = tested on: hypothalamic‐pituitary‐adrenal (HPA) axis; test: HPA axis endocrine markers; type: in vivo, human
Summary of the method: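 Healthy young non-Japanese adults, open-label low-dose part. 0.7 or 2 mg was given as a single oral dose on day 1, then after a 6-day washout once daily. 0.4 mg was given once daily on days 1–14. 0.2 mg followed a 3 mg loading dose on day 1, days 2–14. Baseline urine endocrine markers were taken day –1. Urine cortisol came from first morning void. ACTH and DHEA-s were plasma. Follow-up sampling ran days 16–21 and day 28.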

11β‐HSD1 = 11β‐HSD1 (Homo sapiens, UniProt P28845); test: Urine 11β-HSD1 activity; type: in vivo
Chain of 11β‐HSD1 (P28845 whole entry): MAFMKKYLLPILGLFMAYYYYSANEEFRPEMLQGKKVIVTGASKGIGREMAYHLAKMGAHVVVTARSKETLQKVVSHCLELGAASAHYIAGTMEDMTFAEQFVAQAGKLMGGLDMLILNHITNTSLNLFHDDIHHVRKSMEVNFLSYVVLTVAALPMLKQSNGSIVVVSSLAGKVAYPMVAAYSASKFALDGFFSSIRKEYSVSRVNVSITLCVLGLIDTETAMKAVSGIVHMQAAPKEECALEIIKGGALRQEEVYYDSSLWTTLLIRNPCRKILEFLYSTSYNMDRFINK
Summary of the method: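 Hepatic 11β-HSD1 activity was taken as the urinary ratio of (5α + 5β)-tetrahydrocortisol to tetrahydrocortisone. In the single-dose study, urine was collected predose to 72 h. In the high-dose multiple-dose part, cumulative amounts excreted were measured on days 1 and 18. In the low-dose part, first morning void samples were used, with baseline on day –1 and follow-up through days 16–21 and day 28.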

11β‐HSD2 = details: at concentrations < 3,000 nM; ref Internal study reports 3662‐PH‐0001 and 3662‐PH‐0001‐0004; cited from earlier work
MAD study part 2 = type: in vivo, human
Summary of the method: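 Healthy young non-Japanese adults, open-label oral dosing. 0.7 or 2 mg was given as a single dose on day 1, then after a 6-day washout once daily. 0.4 mg was given once daily on days 1–14. 0.2 mg followed a 3 mg loading dose on day 1, days 2–14. PK doses were given fasted 10 h, with no food for 4 h. Plasma drug was measured by validated HPLC-MS/MS, with below-limit values set to zero. AUClast was reported where AUCinf was not calculable.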

[4] = tested on: models of neuropathic and dysfunctional pain; details: rats; cited from earlier work
[5] = MAD part 2, day 1 single dose 0.7 mg, young non-Japanese, n=6
[6] = MAD part 2, day 1 single dose 2 mg, young non-Japanese, n=2
[7] = MAD part 2, last day of q.d. 14 days 0.4 mg, young non-Japanese, n=2
[8] = MAD part 2, last day of q.d. 14 days 0.4 mg, young non-Japanese, n=4
[9] = MAD part 2, last day of q.d. 14 days 0.7 mg, young non-Japanese, n=1
[10] = MAD part 2, last day of q.d. 14 days 0.7 mg, young non-Japanese, n=6
[11] = MAD part 2, last day of q.d. 14 days 2 mg, young non-Japanese, n=4
[12] = MAD part 2, last day of q.d. 14 days 2 mg, young non-Japanese, n=5

Cn1c(-c2ccc(C(N)=O)cc2F)nnc1C(C)(C)Oc1c(F)cc(Cl)cc1F [ASP3662]
maximum recommended starting dose derived from the no observed adverse effect level (4-week toxicology): 10 mg | minimal pharmacological active oral dose [1]: 0.03 mg/kg | subjects with TEAE headache ([2]; MAD part 2, 0.2 mg): 2 n | subjects with TEAE headache ([2]; MAD part 2, 0.4 mg): 1 n | subjects with TEAE headache ([2]; MAD part 2, 0.7 mg): 1 n | subjects with TEAE headache ([2]; MAD part 2, 2 mg): 1 n | Any TEAE ([2]; 10 mg, n=8): 3 (37.5) n (%) | Drug-related TEAE ([2]; 10 mg, n=8): 2 (25.0) n (%) | Number of TEAEs ([2]; 10 mg, n=8): 3 | Number of drug-related TEAEs ([2]; 10 mg, n=8): 2 | TEAE: Constipation ([2]; 10 mg, n=8): 0 n (%) | TEAE: Gastrointestinal disorders ([2]; 10 mg, n=8): 0 n (%) | TEAE: General disorders and administration site conditions ([2]; 10 mg, n=8): 0 n (%) | TEAE: Headache ([2]; 10 mg, n=8): 0 n (%) | TEAE: Medical device site reaction ([2]; 10 mg, n=8): 0 n (%) | TEAE: Nervous system disorders ([2]; 10 mg, n=8): 0 n (%) | TEAE: Skin and subcutaneous tissue disorders ([2]; 10 mg, n=8): 1 (12.5) n (%) | Any TEAE ([2]; 20 mg, n=25): 14 (56.0) n (%) | Drug-related TEAE ([2]; 20 mg, n=25): 9 (36.0) n (%) | Number of TEAEs ([2]; 20 mg, n=25): 21 | Number of drug-related TEAEs ([2]; 20 mg, n=25): 12 | TEAE: Constipation ([2]; 20 mg, n=25): 1 (4.0) n (%) | TEAE: Gastrointestinal disorders ([2]; 20 mg, n=25): 1 (4.0) n (%) | TEAE: General disorders and administration site conditions ([2]; 20 mg, n=25): 3 (12.0) n (%) | TEAE: Headache ([2]; 20 mg, n=25): 5 (20.0) n (%) | TEAE: Medical device site reaction ([2]; 20 mg, n=25): 2 (8.0) n (%) | TEAE: Nervous system disorders ([2]; 20 mg, n=25): 9 (36.0) n (%) | TEAE: Skin and subcutaneous tissue disorders ([2]; 20 mg, n=25): 0 n (%) | Any TEAE ([2]; 50 mg, n=16): 6 (37.5) n (%) | Drug-related TEAE ([2]; 50 mg, n=16): 4 (25.0) n (%) | Number of TEAEs ([2]; 50 mg, n=16): 12 | Number of drug-related TEAEs ([2]; 50 mg, n=16): 6 | TEAE: Constipation ([2]; 50 mg, n=16): 2 (12.5) n (%) | TEAE: Gastrointestinal disorders ([2]; 50 mg, n=16): 2 (12.5) n (%) | TEAE: General disorders and administration site conditions ([2]; 50 mg, n=16): 1 (6.3) n (%) | TEAE: Headache ([2]; 50 mg, n=16): 3 (18.8) n (%) | TEAE: Medical device site reaction ([2]; 50 mg, n=16): 1 (6.3) n (%) | TEAE: Nervous system disorders ([2]; 50 mg, n=16): 3 (18.8) n (%) | TEAE: Skin and subcutaneous tissue disorders ([2]; 50 mg, n=16): 2 (12.5) n (%) | Any TEAE ([2]; ASP3662 total (10-50 mg), n=49): 23 (46.9) n (%) | Drug-related TEAE ([2]; ASP3662 total (10-50 mg), n=49): 15 (30.6) n (%) | Number of TEAEs ([2]; ASP3662 total (10-50 mg), n=49): 36 | Number of drug-related TEAEs ([2]; ASP3662 total (10-50 mg), n=49): 20 | TEAE: Constipation ([2]; ASP3662 total (10-50 mg), n=49): 3 (6.1) n (%) | TEAE: Gastrointestinal disorders ([2]; ASP3662 total (10-50 mg), n=49): 3 (6.1) n (%) | TEAE: General disorders and administration site conditions ([2]; ASP3662 total (10-50 mg), n=49): 4 (8.2) n (%) | TEAE: Headache ([2]; ASP3662 total (10-50 mg), n=49): 8 (16.3) n (%) | TEAE: Medical device site reaction ([2]; ASP3662 total (10-50 mg), n=49): 3 (6.1) n (%) | TEAE: Nervous system disorders ([2]; ASP3662 total (10-50 mg), n=49): 12 (24.5) n (%) | TEAE: Skin and subcutaneous tissue disorders ([2]; ASP3662 total (10-50 mg), n=49): 3 (6.1) n (%) | deaths, TEAEs leading to discontinuation, serious or drug-related TEAEs ([2]; both SAD and MAD studies): No deaths, TEAEs leading to discontinuation, serious TEAEs | potentially clinically significant orthostatic pulse rate measurements ([2]; elderly subjects who received ASP3662): 44.4% | overall safety and tolerability ([2]; multiple oral doses up to 50 mg for 14 days): safe and well tolerated | effects on ACTH, DHEA‐s and 24‐hour total urine glucocorticoids ([3]; MAD part 2, low dose): activation of the HPA axis | effect on urine cortisol levels ([3]; despite full 11β‐HSD1 inhibition, part 2 low dose): no significant effects | return of 11β‐HSD1 activity to baseline (11β‐HSD1; 16 days after discontinuation of multiple doses, even lowest dose 0.2 mg): incomplete | dose achieving full inhibition of peripheral 11β‐HSD1 (11β‐HSD1; clinical PD data referred to in the dose rationale): 3 mg | dose achieving full inhibition of 11β‐HSD1 (11β‐HSD1; multiple daily doses): ≥ 2 mg | 11β‐HSD1 activity ratio at maximal inhibition (11β‐HSD1; nadir at doses of 2 mg and above): ~ 0.1 ratio | inhibition of 11β‐HSD2 (11β‐HSD2): no inhibition | steady state after 14 days of q.d. dosing (MAD study part 2; 0.2 and 0.4 mg, despite 3‐mg loading dose in 0.2‐mg group): not fully reached | AUCinf (AUClast values presented, footnote a), Mean (SD) (MAD study part 2; [5]): 0.2437 (0.4421) ng·hour/mL | AUCinf (AUClast values presented, footnote a), Median (MAD study part 2; [5]): 0.01242 ng·h/mL | AUCinf (AUClast values presented, footnote a), Min–max (MAD study part 2; [5]): 0 to 1.11 ng·h/mL | CL/F, Mean (SD) (MAD study part 2; [6]): 42.21 (6.917) L/hour | CL/F, Median (MAD study part 2; [6]): 42.21 L/h | CL/F, Min–max (MAD study part 2; [6]): 37.3 to 47.1 L/h | VzF, Mean (SD) (MAD study part 2; [6]): 5,472 (1,378) L | VzF, Median (MAD study part 2; [6]): 5,472 L | VzF, Mean (SD) (MAD study part 2; [7]): 2,516 (45.89) L | VzF, Median (MAD study part 2; [7]): 2,516 L | VzF, Min–max (MAD study part 2; [7]): 2,484–2,549 L | CL/F, Mean (SD) (MAD study part 2; [8]): 10.83 (0.7639) L/hour | CL/F, Median (MAD study part 2; [8]): 10.83 L/h | CL/F, Min–max (MAD study part 2; [8]): 9.90 to 11.8 L/h | Ctrough, Mean (SD) (MAD study part 2; [8]): 1.072 (0.1719) ng/mL | Ctrough, Median (MAD study part 2; [8]): 1.053 ng/mL | Ctrough, Min–max (MAD study part 2; [8]): 0.918 to 1.26 ng/mL | VzF, Mean (SD) (MAD study part 2; [9]): 3,677 (NC) L | VzF, Median (MAD study part 2; [9]): 3,677 L | VzF, Min–max (MAD study part 2; [9]): 3,677–3,677 L | CL/F, Mean (SD) (MAD study part 2; [10]): 11.44 (2.349) L/hour | CL/F, Median (MAD study part 2; [10]): 11.34 L/h | CL/F, Min–max (MAD study part 2; [10]): 7.45 to 14.2 L/h | Ctrough, Mean (SD) (MAD study part 2; [10]): 1.389 (0.3190) ng/mL | Ctrough, Median (MAD study part 2; [10]): 1.234 ng/mL | Ctrough, Min–max (MAD study part 2; [10]): 1.10 to 1.83 ng/mL | VzF, Mean (SD) (MAD study part 2; [11]): 1,231 (547.6) L | VzF, Median (MAD study part 2; [11]): 1,165 L | VzF, Min–max (MAD study part 2; [11]): 715–1,880 L | CL/F, Mean (SD) (MAD study part 2; [12]): 9.41 (1.208) L/hour | CL/F, Median (MAD study part 2; [12]): 9.139 L/h | CL/F, Min–max (MAD study part 2; [12]): 8.23 to 11.4 L/h | Ctrough, Mean (SD) (MAD study part 2; [12]): 3.493 (1.166) ng/mL | Ctrough, Median (MAD study part 2; [12]): 3.437 ng/mL | Ctrough, Min–max (MAD study part 2; [12]): 1.80 to 5.03 ng/mL | analgesic effects [4]: significant analgesic effects
